The values below come from PMC4326595 (Molecular cancer therapeutics, 2014).

Common to all, as to experiment: HDAC-Glo I/II luminescent assay
Format in all cases: biochemical

One experiment addresses HDAC 3/NCOR1 (Homo sapiens, UniProt O15379). The procedure, abridged: (§1)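 Recombinant human enzymes: HDAC1 C-terminal GST, HDAC2/8/10 C-terminal His, HDAC6 N-terminal GST, HDAC3 as NCOR1 complex; each at a level in the lower linear titration range giving similar signal. Test compound, 15-point 3-fold dilutions (DMSO), pre-incubated with enzyme 20–30 min, room temperature; HDAC-Glo I/II detection reagent added, luminescence read after 20 min. Quadruplicate wells; IC50 values determined.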

The target of a further experiment is T1, HDAC 6 (Homo sapiens, UniProt Q9UBN7).
T1 sequence (Q9UBN7 1-1215): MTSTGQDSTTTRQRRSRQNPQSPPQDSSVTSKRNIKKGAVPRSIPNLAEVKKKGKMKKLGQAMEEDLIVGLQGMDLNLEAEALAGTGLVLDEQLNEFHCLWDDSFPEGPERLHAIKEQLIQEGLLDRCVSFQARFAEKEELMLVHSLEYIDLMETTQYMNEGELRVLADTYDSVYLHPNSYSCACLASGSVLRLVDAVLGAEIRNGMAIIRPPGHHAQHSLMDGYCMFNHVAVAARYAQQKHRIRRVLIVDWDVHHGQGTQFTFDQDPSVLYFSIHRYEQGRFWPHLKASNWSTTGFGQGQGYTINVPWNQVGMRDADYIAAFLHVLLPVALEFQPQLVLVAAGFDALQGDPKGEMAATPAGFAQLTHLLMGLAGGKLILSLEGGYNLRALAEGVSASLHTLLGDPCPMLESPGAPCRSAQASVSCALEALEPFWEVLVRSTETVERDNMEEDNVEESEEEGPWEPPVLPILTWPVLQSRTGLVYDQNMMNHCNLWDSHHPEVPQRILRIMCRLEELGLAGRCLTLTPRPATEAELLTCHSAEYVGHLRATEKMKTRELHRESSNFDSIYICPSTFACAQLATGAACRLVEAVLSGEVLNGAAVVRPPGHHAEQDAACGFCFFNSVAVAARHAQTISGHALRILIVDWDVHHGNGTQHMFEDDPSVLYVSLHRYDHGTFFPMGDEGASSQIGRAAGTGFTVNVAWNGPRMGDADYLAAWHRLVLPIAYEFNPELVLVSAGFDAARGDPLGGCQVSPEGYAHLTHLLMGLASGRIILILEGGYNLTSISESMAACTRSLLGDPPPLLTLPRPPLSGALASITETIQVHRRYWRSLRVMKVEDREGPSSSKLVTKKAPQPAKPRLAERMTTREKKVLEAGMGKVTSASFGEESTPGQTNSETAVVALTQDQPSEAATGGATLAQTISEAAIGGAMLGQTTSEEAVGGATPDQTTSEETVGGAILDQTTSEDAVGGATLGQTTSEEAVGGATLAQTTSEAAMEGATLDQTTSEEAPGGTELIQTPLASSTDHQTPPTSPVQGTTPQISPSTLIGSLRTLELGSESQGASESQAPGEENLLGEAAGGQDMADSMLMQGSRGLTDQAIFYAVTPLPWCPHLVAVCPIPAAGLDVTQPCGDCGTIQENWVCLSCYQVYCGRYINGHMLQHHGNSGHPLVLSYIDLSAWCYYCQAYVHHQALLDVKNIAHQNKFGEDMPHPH
The procedure, abridged:
as §1

The target of the next experiment is T2, HDAC 10 (Homo sapiens, UniProt Q969S8).
T2 sequence (Q969S8 1-669): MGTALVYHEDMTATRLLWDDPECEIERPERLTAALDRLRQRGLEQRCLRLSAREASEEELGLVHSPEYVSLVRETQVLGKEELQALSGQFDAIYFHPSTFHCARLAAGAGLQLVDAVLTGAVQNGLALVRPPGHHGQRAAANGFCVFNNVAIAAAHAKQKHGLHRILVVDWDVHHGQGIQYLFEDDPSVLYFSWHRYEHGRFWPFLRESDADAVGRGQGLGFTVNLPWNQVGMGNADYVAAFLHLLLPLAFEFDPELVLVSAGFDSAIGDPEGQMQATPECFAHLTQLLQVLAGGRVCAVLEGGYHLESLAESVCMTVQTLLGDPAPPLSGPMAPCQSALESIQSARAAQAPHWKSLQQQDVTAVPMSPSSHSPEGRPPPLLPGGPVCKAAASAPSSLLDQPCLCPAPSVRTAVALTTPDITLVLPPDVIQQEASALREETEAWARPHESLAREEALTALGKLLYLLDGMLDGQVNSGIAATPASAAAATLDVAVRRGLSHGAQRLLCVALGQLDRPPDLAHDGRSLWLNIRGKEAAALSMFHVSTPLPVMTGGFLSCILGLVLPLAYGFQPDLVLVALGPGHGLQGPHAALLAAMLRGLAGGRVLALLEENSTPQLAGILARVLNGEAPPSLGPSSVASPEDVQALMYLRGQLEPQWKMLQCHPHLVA
The procedure, abridged: as §1

Another experiment deals with HDAC 1 (Homo sapiens, UniProt Q13547). In outline: as §1
Chain of HDAC 1 (Q13547 whole entry): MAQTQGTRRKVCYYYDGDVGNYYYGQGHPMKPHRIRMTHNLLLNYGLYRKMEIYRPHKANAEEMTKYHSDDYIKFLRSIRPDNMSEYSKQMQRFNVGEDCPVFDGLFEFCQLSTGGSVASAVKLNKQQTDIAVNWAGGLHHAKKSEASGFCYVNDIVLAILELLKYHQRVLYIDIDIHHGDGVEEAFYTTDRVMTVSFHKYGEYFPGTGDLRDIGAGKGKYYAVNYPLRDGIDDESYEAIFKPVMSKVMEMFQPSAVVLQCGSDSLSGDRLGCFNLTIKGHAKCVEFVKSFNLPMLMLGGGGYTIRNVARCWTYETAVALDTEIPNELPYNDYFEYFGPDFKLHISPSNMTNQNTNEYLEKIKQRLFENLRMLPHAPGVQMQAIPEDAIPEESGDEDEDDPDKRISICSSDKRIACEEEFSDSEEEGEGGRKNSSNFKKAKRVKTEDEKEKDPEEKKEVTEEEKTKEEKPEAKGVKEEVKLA
The next experiment addresses T3, HDAC 8 (Homo sapiens, UniProt Q9BY41).
T3 sequence (Q9BY41 1-377): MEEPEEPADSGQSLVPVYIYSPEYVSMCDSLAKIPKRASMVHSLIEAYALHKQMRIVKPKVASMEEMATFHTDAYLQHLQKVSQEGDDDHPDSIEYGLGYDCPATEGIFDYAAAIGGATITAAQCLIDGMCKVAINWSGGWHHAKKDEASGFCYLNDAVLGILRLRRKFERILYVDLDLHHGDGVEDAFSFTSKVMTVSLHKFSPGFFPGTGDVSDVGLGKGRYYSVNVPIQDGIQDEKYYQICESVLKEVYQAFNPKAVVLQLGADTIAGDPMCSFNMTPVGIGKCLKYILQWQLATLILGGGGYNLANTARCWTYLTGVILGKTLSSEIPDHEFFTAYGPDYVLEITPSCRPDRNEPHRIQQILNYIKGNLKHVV
In outline: as §1

Another experiment concerns the target HDAC 2 (Homo sapiens, UniProt Q92769). The procedure, abridged:
as §1

Chain of HDAC 3/NCOR1 (O15379 whole entry): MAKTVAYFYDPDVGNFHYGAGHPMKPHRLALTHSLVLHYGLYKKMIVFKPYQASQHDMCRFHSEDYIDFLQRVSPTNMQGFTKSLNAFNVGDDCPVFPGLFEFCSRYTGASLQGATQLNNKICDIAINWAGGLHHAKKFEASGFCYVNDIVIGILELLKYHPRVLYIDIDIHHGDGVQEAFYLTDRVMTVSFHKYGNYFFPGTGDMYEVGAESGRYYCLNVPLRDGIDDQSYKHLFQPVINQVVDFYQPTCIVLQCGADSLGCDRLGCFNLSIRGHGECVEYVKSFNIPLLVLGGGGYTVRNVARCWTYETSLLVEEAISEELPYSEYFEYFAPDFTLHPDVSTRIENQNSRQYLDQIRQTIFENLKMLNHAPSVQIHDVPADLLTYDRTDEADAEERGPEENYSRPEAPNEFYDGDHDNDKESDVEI
Chain of HDAC 3/NCOR1 (O75376 whole entry partner): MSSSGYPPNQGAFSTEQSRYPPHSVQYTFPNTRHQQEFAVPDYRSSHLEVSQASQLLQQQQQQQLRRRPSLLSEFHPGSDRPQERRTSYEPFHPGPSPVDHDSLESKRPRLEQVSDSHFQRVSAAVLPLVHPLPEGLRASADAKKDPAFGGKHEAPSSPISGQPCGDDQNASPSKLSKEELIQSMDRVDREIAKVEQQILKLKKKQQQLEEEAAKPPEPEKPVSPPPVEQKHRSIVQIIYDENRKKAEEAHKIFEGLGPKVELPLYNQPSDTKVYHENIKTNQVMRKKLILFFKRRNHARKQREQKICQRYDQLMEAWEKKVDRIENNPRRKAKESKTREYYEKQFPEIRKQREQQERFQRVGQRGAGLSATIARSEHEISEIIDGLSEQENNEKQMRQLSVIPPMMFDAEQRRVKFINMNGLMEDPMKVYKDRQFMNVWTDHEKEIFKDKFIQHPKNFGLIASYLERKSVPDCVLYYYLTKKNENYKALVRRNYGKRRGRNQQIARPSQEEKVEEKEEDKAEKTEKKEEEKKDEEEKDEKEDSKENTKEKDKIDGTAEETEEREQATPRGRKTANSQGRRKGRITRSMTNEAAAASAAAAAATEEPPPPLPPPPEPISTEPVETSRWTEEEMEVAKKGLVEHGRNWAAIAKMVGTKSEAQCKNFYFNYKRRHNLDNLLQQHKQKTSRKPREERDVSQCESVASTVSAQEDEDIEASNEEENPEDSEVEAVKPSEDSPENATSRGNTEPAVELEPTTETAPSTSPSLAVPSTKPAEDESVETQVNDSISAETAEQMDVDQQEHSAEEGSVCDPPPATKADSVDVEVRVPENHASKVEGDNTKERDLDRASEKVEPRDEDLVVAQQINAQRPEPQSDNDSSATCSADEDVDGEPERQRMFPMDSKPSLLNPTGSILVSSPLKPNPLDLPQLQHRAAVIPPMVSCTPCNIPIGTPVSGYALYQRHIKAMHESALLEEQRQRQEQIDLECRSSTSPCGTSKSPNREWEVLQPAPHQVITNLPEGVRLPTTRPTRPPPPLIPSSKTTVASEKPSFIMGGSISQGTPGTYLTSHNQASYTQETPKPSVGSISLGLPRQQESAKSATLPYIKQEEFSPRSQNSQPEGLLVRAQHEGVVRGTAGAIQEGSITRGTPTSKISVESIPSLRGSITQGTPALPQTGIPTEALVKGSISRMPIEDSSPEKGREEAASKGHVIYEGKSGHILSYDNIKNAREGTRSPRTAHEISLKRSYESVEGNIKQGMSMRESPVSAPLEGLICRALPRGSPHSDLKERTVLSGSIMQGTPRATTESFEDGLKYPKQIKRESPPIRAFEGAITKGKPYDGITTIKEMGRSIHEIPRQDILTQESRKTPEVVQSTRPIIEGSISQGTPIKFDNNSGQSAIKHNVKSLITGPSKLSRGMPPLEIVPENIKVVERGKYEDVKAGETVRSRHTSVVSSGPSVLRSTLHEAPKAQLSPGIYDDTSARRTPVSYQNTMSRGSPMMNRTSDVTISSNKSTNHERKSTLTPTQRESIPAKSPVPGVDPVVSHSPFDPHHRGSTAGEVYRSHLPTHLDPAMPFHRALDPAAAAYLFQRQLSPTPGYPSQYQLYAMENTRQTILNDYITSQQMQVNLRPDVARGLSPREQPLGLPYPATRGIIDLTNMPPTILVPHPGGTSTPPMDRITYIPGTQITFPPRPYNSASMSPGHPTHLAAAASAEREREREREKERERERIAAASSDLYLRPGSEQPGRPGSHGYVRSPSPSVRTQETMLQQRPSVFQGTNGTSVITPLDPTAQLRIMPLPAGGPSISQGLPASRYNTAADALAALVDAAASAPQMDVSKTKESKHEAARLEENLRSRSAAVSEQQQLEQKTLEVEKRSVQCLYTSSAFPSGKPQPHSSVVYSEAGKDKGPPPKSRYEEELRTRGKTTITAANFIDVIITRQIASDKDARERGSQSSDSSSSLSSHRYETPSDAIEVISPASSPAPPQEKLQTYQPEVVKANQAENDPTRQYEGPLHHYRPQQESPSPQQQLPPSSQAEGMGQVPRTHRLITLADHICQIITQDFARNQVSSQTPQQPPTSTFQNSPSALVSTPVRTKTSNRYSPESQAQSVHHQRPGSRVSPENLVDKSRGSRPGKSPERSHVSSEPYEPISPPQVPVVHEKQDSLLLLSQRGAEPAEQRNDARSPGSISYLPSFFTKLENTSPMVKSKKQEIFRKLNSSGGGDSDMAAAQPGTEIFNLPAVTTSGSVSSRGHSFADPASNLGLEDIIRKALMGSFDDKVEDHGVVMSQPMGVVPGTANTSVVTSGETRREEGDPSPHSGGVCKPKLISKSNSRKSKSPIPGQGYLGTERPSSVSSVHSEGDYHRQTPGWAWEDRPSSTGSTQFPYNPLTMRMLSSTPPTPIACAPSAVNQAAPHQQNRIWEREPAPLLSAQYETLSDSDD
Chain of HDAC 2 (Q92769 whole entry): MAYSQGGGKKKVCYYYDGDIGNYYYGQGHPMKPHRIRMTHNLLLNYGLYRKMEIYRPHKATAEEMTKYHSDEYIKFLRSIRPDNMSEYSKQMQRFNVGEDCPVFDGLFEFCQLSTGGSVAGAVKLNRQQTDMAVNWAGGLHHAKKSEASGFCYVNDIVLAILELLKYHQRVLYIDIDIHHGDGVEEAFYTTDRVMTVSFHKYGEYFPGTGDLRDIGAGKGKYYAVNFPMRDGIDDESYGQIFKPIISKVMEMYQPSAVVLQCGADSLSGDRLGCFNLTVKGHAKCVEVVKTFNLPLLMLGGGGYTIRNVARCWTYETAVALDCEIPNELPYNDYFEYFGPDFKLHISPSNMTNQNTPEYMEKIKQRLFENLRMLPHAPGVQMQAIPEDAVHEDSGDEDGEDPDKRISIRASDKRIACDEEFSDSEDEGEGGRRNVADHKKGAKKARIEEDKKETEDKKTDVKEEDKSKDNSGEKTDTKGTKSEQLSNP

The IC50 is the concentration that gives 50% inhibition. High values mean weaker potency in that assay, low ones greater potency in that assay. `COc1ccc(C=NNC(=O)CCCCCCC(=O)NO)cc1` [AB3]: the IC50 was found to be 1.82 nM against HDAC 3/NCOR1; 35.8 nM at HDAC 6; 11.1 nM at HDAC 10; 2.28 nM on HDAC 1; 60.3 nM at HDAC 8; 3.12 nM against HDAC 2.
